High-throughput results from PubChem BioAssay.
Hits are enriched below; roughly 2% of the tested compounds scored in any of these assays.
ABHD4 inh – inhibits mouse alpha/beta hydrolase domain 4. Q8VD66. purified mABHD4, FP-Rh probe fluorescence polarization. inhibition, % at 8.92 µM. 370,000 compounds, 0.54% hits. AID 720543;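 active means inhibition exceeding the mean over every tested compound plus 3 SD, cut at about 30% in these data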
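system = mouse ABHD4 enzyme, wild type | medium = HEPES pH 7.0, NaCl, Pluronic buffer | also added = FP-Rh probe | incubation = Enzyme–compound pre-incubation 45 min, then probe 60 min, both 25 °C | technique = fluorescence polarization, excitation 525 nm, emission 598 nm, BODIPY TMR filters | controls = S159A mutant high control, sample median low control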
TCR-CD3 inh – blocks the human TCR-CD3 interaction | TAMRA-labeled TCR probe fluorescence, biochemical | inhibition, % at 9.4 µM | 360,000 compounds, 0.37% hits | AID 651800; in the data active means inhibition above about 19%;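 further: recombinant mutant TCR 2C K166C tagged with TAMRA read by polarization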
HTRA1 inhibitor – HTRA1 (human) protease inhibition; recombinant HTRA1, FP-rhodamine activity-based probe, fluorescence polarization; 340,000 compounds, 0.5% hits; inhibition, % at 5.96 µM; Q92743; in the data active means inhibition above about 36%
TDP2 absorb – TDP2 (human) inhibition, absorbance primary screen | recombinant TDP2, T5PNP hydrolysis, p-nitrophenol absorbance 415 nm | inhibition, % at 12.8 µM | 370,000 compounds, 0.34% hits | AID 720702;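 active means inhibition above the mean of all tested compounds plus 3 SD, set per campaign, cut at about 25% in these data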
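Incubation: 2 h at 37 °C; Test system: recombinant human TDP2; Quantity: enzyme 120 nM; Read-out basis: percent inhibition; Medium: 50 mM Tris-HCl pH 7.5 with Mg2+, KCl, DTT, BSA; Repeats: single replicate; Compound: 12.8 µM single point, 1% DMSO; Signal: epi absorbance; Reagent: 5 mM T5PNP chromogenic substrate; Benchmarks: no-enzyme high, DMSO-plus-enzyme low.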
SIAE primary – human SIAE inhibition, primary screen. SIAE FP-Rh probe binding, fluorescence polarization. inhibition, % at 9.66 µM. 370,000 compounds, 0.69% hits. Q9HAT2;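 active means inhibition above a cutoff: mean of compounds within the control limits plus 3 SD of those, cut at about 17% in these data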
Target sequence (Q9HAT2 whole entry, looked up): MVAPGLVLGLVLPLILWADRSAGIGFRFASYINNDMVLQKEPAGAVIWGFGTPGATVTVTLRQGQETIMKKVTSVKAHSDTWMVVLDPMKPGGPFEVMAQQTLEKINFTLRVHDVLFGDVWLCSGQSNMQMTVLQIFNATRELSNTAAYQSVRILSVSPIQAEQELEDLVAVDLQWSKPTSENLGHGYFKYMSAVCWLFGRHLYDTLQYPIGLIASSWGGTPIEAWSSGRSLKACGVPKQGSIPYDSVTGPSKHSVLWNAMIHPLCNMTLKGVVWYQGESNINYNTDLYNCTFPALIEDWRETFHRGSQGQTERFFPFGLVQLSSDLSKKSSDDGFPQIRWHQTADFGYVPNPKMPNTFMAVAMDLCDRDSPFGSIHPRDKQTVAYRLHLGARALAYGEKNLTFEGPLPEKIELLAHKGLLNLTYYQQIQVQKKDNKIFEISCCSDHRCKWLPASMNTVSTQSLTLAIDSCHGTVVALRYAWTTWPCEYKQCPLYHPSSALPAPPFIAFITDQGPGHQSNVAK
PAD4 inh – inhibitors of human PAD4; Q9UM07; recombinant PAD4, RCA probe fluorescence polarization; inhibition, % at 6.36 µM; 330,000 compounds, 0.41% hits;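 active means percent inhibition above a cutoff equal to the mean of all tested compounds plus 3 SD, cut at about 15% in these data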
Hits are given with their value.

O=C(Cn1cnc2scc(-c3ccc(Br)cc3)c2c1=O)N1CCOCC1 was read as ABHD4 inh inactive, TCR-CD3 inh inactive, HTRA1 inhibitor inactive, TDP2 absorb inactive, SIAE primary inactive and PAD4 inh inactive.
For O=C(O)c1ccccc1NC(=O)C1CCN(S(=O)(=O)c2ccc3c(c2)OCCO3)CC1 the results were ABHD4 inh inactive, TCR-CD3 inh inactive, HTRA1 inhibitor inactive, TDP2 absorb inactive and SIAE primary inactive.
For COc1ccc(NC2CC(=O)N(C(C)C)C2=O)cc1 (centres undefined) the results were ABHD4 inh inactive, TCR-CD3 inh inactive, HTRA1 inhibitor inactive, TDP2 absorb inactive, SIAE primary inactive and PAD4 inh inactive.
For O=C(NCCO)c1ccc(Cl)c(Cl)c1 the results were ABHD4 inh inactive, TCR-CD3 inh inactive, HTRA1 inhibitor inactive, TDP2 absorb inactive, SIAE primary inactive and PAD4 inh inactive.
COc1ccc(NC(=S)NC(NC(=O)CCl)C(Cl)(Cl)Cl)c([N+](=O)[O-])c1 (centres undefined) was read as HTRA1 inhibitor 42 and PAD4 inh inactive.
`CN1C=C/C(=C\c2cc[n+](C)c3ccccc23)c2ccccc21` gave ABHD4 inh inactive, TCR-CD3 inh inactive, HTRA1 inhibitor inactive, TDP2 absorb 28 and SIAE primary inactive.
CC(C)(C)CN1CCN(CC#Cc2ccccc2)CC1CCO (centres undefined) was read as ABHD4 inh inactive, TCR-CD3 inh inactive, HTRA1 inhibitor inactive, TDP2 absorb inactive, SIAE primary inactive and PAD4 inh inactive.
For COc1ccc(Br)cc1C(=O)Nc1ccc(N2CCCC2)cc1 the results were ABHD4 inh inactive, TCR-CD3 inh 19, HTRA1 inhibitor inactive, TDP2 absorb inactive, SIAE primary inactive and PAD4 inh inactive.
Screening Cc1oc2c(CN3CCCC3)c(O)ccc2c(=O)c1-c1ccc(Br)cc1 returned ABHD4 inh inactive, TCR-CD3 inh inactive, HTRA1 inhibitor inactive, TDP2 absorb inactive, SIAE primary inactive and PAD4 inh inactive.
For Nc1nnc(CC(=O)N/N=C/c2cc([N+](=O)[O-])cc(Br)c2O)s1 the results were ABHD4 inh 39, TCR-CD3 inh 34, HTRA1 inhibitor inactive, TDP2 absorb inactive, SIAE primary inactive and PAD4 inh inactive.
`O=C(NC1CCCCC1)Oc1cc2oc(=O)sc2cc1Br` gave ABHD4 inh 33, TCR-CD3 inh inactive, HTRA1 inhibitor inactive, TDP2 absorb inactive, SIAE primary inactive and PAD4 inh inactive.
CCOC(=O)CN1C(=O)CSc2ccc(S(=O)(=O)N3CCOCC3)cc21 was read as ABHD4 inh inactive, TCR-CD3 inh inactive, HTRA1 inhibitor inactive, TDP2 absorb inactive, SIAE primary inactive and PAD4 inh inactive.
For O=C(/C=C/c1ccccc1)NC(NC(=S)Nc1ccc(Cl)cc1)C(Cl)(Cl)Cl (centres undefined) the results were ABHD4 inh inactive, TCR-CD3 inh 26, HTRA1 inhibitor inactive, TDP2 absorb inactive, SIAE primary inactive and PAD4 inh inactive.
For CCOc1ccccc1C(O)C1=CC(=O)c2ccccc2C1=O (centres undefined) the results were ABHD4 inh 43, TCR-CD3 inh inactive, HTRA1 inhibitor inactive, TDP2 absorb inactive and SIAE primary inactive.
For CCn1c(SCC(=O)NCc2ccco2)nnc1C1CCCC1 the results were ABHD4 inh inactive, TCR-CD3 inh inactive, HTRA1 inhibitor inactive, TDP2 absorb inactive, SIAE primary inactive and PAD4 inh inactive.
`Nc1ccc(O)c(C(=O)O)c1` gave PAD4 inh 16.
For O=C(OCn1ncc(Br)c(Br)c1=O)c1ccc(F)cc1 the results were HTRA1 inhibitor inactive and PAD4 inh 26.
Cc1ccc(SCCc2cc[n+](CC(=O)c3ccccc3)cc2)cc1 was read as ABHD4 inh inactive, TCR-CD3 inh inactive, HTRA1 inhibitor inactive, TDP2 absorb inactive, SIAE primary inactive and PAD4 inh inactive.
For O=C(COc1ccc(Cl)cc1Cl)NC(=S)N1CCCc2ccccc21 the results were ABHD4 inh inactive, TCR-CD3 inh inactive, HTRA1 inhibitor inactive, TDP2 absorb inactive, SIAE primary inactive and PAD4 inh inactive.
Cc1cccc(N2CCN(C(=O)CCC(=O)N3CC(C)Oc4ccccc43)CC2)c1C (centres undefined) was read as ABHD4 inh inactive, TCR-CD3 inh 20, HTRA1 inhibitor inactive, TDP2 absorb inactive, SIAE primary inactive and PAD4 inh inactive.
`COc1ccc(CCCNC(=O)C2(C)Cc3c(-c4cccc(C(N)=O)c4)ccnc3O2)cc1` (centres undefined) gave ABHD4 inh inactive, TCR-CD3 inh inactive, TDP2 absorb inactive and SIAE primary inactive.
For Cc1ccc(S(=O)(=O)C(C#N)c2nc3ccccc3nc2N2CCCC2)cc1 (centres undefined) the results were ABHD4 inh inactive, TCR-CD3 inh inactive, HTRA1 inhibitor inactive, TDP2 absorb 37, SIAE primary inactive and PAD4 inh inactive.
For CCC(=O)c1ccc(OCC(=O)NNC(=O)c2cc(C)oc2C)cc1 the results were ABHD4 inh inactive, TCR-CD3 inh inactive, HTRA1 inhibitor inactive, TDP2 absorb inactive and SIAE primary inactive.
N=c1c(C(=O)NC2CCCCC2)cc2c(=O)n3ccccc3nc2n1CCc1ccccc1 was read as ABHD4 inh inactive, TCR-CD3 inh inactive, HTRA1 inhibitor inactive, TDP2 absorb inactive, SIAE primary 92 and PAD4 inh inactive.
CC(=O)C1(C(=O)NC2CCCC2)CC(c2ccccn2)=NO1 (centres undefined) was read as ABHD4 inh inactive, TDP2 absorb inactive and SIAE primary inactive.
Screening Nc1ccc(O)cc1 returned PAD4 inh 52.
Cc1ccc2nc(-c3ccc(NC(=O)CSc4nnc(-c5cc(C)[nH]n5)n4N)cc3)sc2c1 was read as ABHD4 inh inactive, TDP2 absorb inactive and SIAE primary inactive.
`COc1cc(OC)c(NC(=O)CN(C)S(=O)(=O)c2ccc3[nH]c(=O)oc3c2)cc1Cl` gave ABHD4 inh inactive, TCR-CD3 inh 20, HTRA1 inhibitor inactive, TDP2 absorb inactive, SIAE primary inactive and PAD4 inh inactive.
CN(CCO)c1ccc2c(c1)OC[C@H](Cc1ccccc1)NS2(=O)=O was read as ABHD4 inh inactive, TCR-CD3 inh inactive, TDP2 absorb inactive and SIAE primary inactive.
`N#CC(C#N)=C(N)/C(C#N)=C/c1cc(O)c(O)c(O)c1` gave ABHD4 inh 33, TCR-CD3 inh inactive, HTRA1 inhibitor inactive, TDP2 absorb inactive, SIAE primary inactive and PAD4 inh inactive.
For O=C1C2C3C=CC(C3)C2C(=O)N1CNc1ccc(O)cc1 (centres undefined) the results were PAD4 inh 33.
Nc1nc2c(s1)CCc1c-2cnn1-c1ccccc1 was read as HTRA1 inhibitor inactive and PAD4 inh 40.
For CCCCCCCCCCOC(=O)Cn1c(COc2ccc(OC)cc2)[n+](C)c2ccccc21 the results were HTRA1 inhibitor inactive and PAD4 inh inactive.
